Experimental data: ChEMBL document CHEMBL1134549, “Original 2-alkylamino-6-halogenoquinazolin-4(3H)-ones and K(ATP) channel activity” (J Med Chem, 2001)

Assays:
Rattus norvegicus [1] = species: Rattus norvegicus; assay: Percentage residual insulin secretion at 10 uM dose from pancreatic islets incubated in the presence of 16.7 mM glucose; type: functional
Summary of the method: (§1)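 Islets from fed Wistar rats (180–220 g), groups of 10, preincubated 30 min at 37 °C in salt medium with 2.8 mM glucose and 0.5% dialyzed albumin under O2/CO2. Then incubated 90 min at 37 °C with 16.7 mM glucose plus drug. Insulin measured by radioimmunoassay against a rat insulin standard; reported as percentage residual release.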

Rattus norvegicus [2] = species: Rattus norvegicus; assay: Myorelaxant activity as percentage residual contractile activity in rat uterus at 10 uM concentration.; type: functional
Summary of the method: (§2)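 Uterus from fed Wistar rats (150–200 g) pretreated the day before with diethylstilboestrol dipropionate i.m. Tissue superfused at 37 °C. Contractions induced by 20 mU oxytocin injections at 10 min intervals, scored as AUC. Baseline (100%) is the mean of the last three constant responses. Each drug concentration tested with at least three injections; mean AUC expressed as percent of the drug-free response.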

Cavia porcellus = species: Cavia porcellus; assay: In vitro inhibition electrically stimulated guinea pig ileum segment contraction.; type: functional
Summary of the method: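 Coaxial electrical stimulation with rectangular pulses (0.5 ms, 0.1 Hz, 5–25 V); isometric contraction recording. Drugs added at increasing concentrations until maximal effect.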

Rattus norvegicus [3] = species: Rattus norvegicus; assay: In vitro percentage residual insulin secretion at 50 uM dose from rat pancreatic islets incubated in the presence of 16.7 mM glucose.; type: functional; summary of the method: as §1
Rattus norvegicus [4] = species: Rattus norvegicus; assay: Myorelaxant activity as percentage residual contractile activity in rat uterus at 50 uM concentration.; type: functional; summary of the method: as §2
Rattus norvegicus [5] = species: Rattus norvegicus; assay: In vitro inhibition of 30 mM KCl-induced contraction of rat aorta rings.; type: functional
Rattus norvegicus [6] = species: Rattus norvegicus; assay: Percentage residual insulin secretion at 1 uM dose from pancreatic islets incubated in the presence of 16.7 mM glucose; type: functional; summary of the method: as §1
[7] = Myorelaxant activity in rat aorta with 10 uM glibenclamide and 30 mM KCL; type: functional, tissue-based
Summary of the method: (§3)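 Endothelium-denuded transverse aortic rings (3–4 mm) from fed Wistar rats (250–300 g) held under 2 g tension in Krebs-bicarbonate at 37 °C, 95% O2/5% CO2. After 60 min equilibration, contracted with 30 mM or 80 mM KCl; drugs added cumulatively to maximal relaxation, with or without glibenclamide throughout (1 or 10 μM).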

[8] = Myorelaxant activity in rat aorta with 1 uM glibenclamide and 30 mM KCL; type: functional, tissue-based; summary of the method: as §3
Rattus norvegicus [9] = species: Rattus norvegicus; assay: Myorelaxant activity in rat aorta in the presence 80 mM KCL.; type: functional; summary of the method: as §3

| IC50 (Cavia porcellus) | IC50 (Rattus norvegicus [5]) | IC50 [7] | IC50 [8] | IC50 (Rattus norvegicus [9]) | Structure (SMILES) | Secretion (Rattus norvegicus [1]) | Activity (Rattus norvegicus [2]) | Secretion (Rattus norvegicus [3]) | Activity (Rattus norvegicus [4]) | Secretion (Rattus norvegicus [6]) |
| --- | --- | --- | --- | --- | --- | --- | --- | --- | --- | --- |
| 13.2 µM | 1.7 µM |  |  |  | C[C@H](Nc1nc(O)c2cc(Cl)ccc2n1)c1ccccc1 | 76.9% | 92.4% | 12.9% | 44.9% |  |
| 20.2 µM | 2.8 µM |  |  |  | C[C@@H](Nc1nc(O)c2cc(Cl)ccc2n1)c1ccccc1 |  | 120% | 35% | 46.5% |  |
|  | 7.6 µM |  |  |  | Oc1nc(NCc2ccccc2)nc2ccc(Br)cc12 |  | 76.8% | 75.7% | 76.6% |  |
|  | 12.4 µM |  |  |  | CC(Nc1nc(O)c2ccccc2n1)C(C)(C)C (configuration not stated) |  |  | 50.9% |  |  |
| 26 µM | 3.9 µM |  |  |  | Oc1nc(NCC2CCCCC2)nc2ccc(I)cc12 | 65.4% | 96.8% | 10% | 97.9% |  |
| > 300 µM | 154 µM |  |  |  | CC(C)C(C)NC1=NS(=O)(=O)c2cnccc2N1 (configuration not stated) | 26.8% |  | 7.1% |  | 70.5% |
| 8.2 µM | 5.6 µM | > 30 µM | > 30 µM | 18.1 µM | C[C@@H](Nc1nc(O)c2cc(Cl)ccc2n1)C1CCCCC1 | 62.1% | 108% | 16.5% | 90.7% |  |
| 8.7 µM | 1.4 µM |  |  |  | Oc1nc(NCc2ccccc2)nc2ccc(I)cc12 |  | 106% | 82.8% | 106% |  |
|  | 67.3 µM |  |  |  | CC(C)Nc1nc(O)c2ccccc2n1 |  |  | 45.6% |  |  |
| 44.7 µM | 13.8 µM |  |  |  | CCC(C)Nc1nc(O)c2cc(Cl)ccc2n1 (configuration not stated) | 53.2% |  | 6% |  | 84.9% |
| 74.1 µM | 17.3 µM |  |  | 34.3 µM | CC(C)Nc1nc(O)c2cc(Cl)ccc2n1 | 55.1% | 78.7% | 6.6% | 61% | 80.7% |
| 59.2 µM | 16.3 µM |  |  |  | CC(C)C(C)Nc1nc(O)c2cc(Cl)ccc2n1 (configuration not stated) | 61.9% |  | 10.2% |  | 81.3% |
| 13.3 µM |  |  |  |  | Oc1nc(NCc2ccccc2)nc2ccc(Cl)cc12 |  | 94.8% | 82.5% | 98.1% |  |
| 44.1 µM | 12.1 µM | 46.4 µM | 37.3 µM | 37.2 µM | CC(C)Nc1nc(O)c2cc(I)ccc2n1 | 90.9% | 77.6% | 12.2% | 41% | 93.7% |
| 23.6 µM | 8.9 µM |  |  |  | CCC(C)Nc1nc(O)c2cc(I)ccc2n1 (configuration not stated) | 77.5% |  | 11.2% |  | 94.9% |
| 15.1 µM | 2.1 µM |  |  |  | C[C@H](Nc1nc(O)c2cc(Cl)ccc2n1)C1CCCCC1 | 43.6% | 102% | 8.9% | 66.5% |  |
| 30.4 µM | 4.1 µM |  |  |  | CC(C)C(C)Nc1nc(O)c2cc(I)ccc2n1 (configuration not stated) | 87.7% |  | 30.6% |  | 94.7% |
|  | 43.7 µM |  |  |  | Oc1nc(NCc2ccccc2)nc2ccccc12 |  | 97.2% | 61.8% | 47.4% |  |
| 23.9 µM | 2.2 µM |  |  |  | Oc1nc(NCC2CCCCC2)nc2ccc(Cl)cc12 | 90.1% | 86% | 26.5% | 80.3% |  |
| > 300 µM | 19.3 µM | 163 µM | 85.8 µM | > 300 µM | CC1=Nc2ccc(Cl)cc2S(=O)(=O)N1 [DIAZOXIDE] | 70% | 93.8% | 28.8% | 76.3% | 78.9% |
| 9.2 µM | 0.5 µM | 42.5 µM | 10.4 µM | 16 µM | CC(N/C(=N\C#N)Nc1ccncc1)C(C)(C)C (configuration not stated) [PINACIDIL ANHYDROUS] | 96% | 58.1% | 92.1% | 35.5% | 97.8% |
